# Measured values as given in ChEMBL document CHEMBL2021781, “Dual targeting of histone deacetylase and topoisomerase II with novel bifunctional inhibitors” (J Med Chem, 2012).
# Activity calls are given as the source filed them. The rule behind the calls is not given here.
# Columns and labels:
# [1] = target: Histone deacetylase (HDAC1 and HDAC2) (Homo sapiens, UniProt Q13547+Q92769); assay: Inhibition of HDAC1/2 in human HeLa cell nuclear extract using Fluor de Lys as substrate after 15 mins by fluorometric analysis; format: protein assay
# Histone deacetylase 8 = target: T1, Histone deacetylase 8 (Homo sapiens, UniProt Q9BY41); assay: Inhibition of HDAC8 in human HeLa cell nuclear extract using Fluor de Lys as substrate after 15 mins by fluorometric analysis
# T1 sequence (Q9BY41 whole entry): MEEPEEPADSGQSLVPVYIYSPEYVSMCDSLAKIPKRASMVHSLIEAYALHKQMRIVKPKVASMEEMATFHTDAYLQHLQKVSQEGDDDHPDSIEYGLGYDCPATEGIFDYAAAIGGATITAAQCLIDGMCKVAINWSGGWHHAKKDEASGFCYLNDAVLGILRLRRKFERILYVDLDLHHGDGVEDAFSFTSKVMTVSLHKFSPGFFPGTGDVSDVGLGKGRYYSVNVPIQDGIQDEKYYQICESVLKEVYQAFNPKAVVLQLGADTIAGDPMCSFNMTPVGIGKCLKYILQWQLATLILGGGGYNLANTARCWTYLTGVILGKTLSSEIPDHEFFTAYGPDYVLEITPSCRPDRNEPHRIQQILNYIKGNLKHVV
# [2] = target: T2, Protein deacetylase HDAC6 (Homo sapiens) (UniProt Q9UBN7); assay: Inhibition of HDAC6-mediated tubulin acetylation in human DU145 cells at 130 nM after 4 hrs by Western blot analysis; format: cell-based; settings: DU-145
# T2 sequence (whole entry): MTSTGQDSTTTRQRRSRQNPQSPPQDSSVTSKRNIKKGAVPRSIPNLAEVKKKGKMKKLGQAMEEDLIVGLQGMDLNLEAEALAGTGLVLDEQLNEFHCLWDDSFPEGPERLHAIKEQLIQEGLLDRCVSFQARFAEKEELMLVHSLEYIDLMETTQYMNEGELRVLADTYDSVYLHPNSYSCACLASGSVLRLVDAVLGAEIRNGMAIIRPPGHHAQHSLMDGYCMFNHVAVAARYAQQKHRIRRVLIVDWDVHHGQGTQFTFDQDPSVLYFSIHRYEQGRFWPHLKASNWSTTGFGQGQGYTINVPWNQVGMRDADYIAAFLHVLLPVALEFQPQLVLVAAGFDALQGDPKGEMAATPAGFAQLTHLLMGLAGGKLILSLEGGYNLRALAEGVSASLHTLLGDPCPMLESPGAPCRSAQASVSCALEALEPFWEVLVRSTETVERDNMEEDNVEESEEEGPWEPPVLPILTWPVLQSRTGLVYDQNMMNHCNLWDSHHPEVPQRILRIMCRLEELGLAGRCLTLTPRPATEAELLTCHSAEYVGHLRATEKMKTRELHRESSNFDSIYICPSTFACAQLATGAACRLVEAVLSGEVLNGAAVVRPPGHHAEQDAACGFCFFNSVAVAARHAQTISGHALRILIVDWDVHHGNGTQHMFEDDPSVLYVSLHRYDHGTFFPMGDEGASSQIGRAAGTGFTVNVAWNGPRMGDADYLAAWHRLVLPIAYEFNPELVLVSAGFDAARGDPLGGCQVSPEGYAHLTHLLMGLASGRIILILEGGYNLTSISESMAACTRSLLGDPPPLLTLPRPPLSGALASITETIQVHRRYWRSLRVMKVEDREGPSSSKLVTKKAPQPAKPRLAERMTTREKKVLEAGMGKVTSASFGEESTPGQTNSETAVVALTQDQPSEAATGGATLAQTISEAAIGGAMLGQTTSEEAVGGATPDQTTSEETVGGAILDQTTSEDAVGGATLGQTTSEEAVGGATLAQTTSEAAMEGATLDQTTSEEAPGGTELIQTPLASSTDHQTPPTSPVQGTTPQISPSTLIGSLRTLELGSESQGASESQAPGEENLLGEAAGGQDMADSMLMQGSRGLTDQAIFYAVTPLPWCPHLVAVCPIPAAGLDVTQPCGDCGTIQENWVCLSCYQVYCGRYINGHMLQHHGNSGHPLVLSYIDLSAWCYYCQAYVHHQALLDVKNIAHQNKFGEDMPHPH
# Procedure, shortened: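 DU-145 cells passaged 24 h before dosing, then treated 4 h, with no more than 0.1% DMSO including controls. Lysis in RIPA buffer with protease inhibitors, protein quantified against a BSA standard, SDS-PAGE and transfer. Blots probed with rabbit anti-tubulin and mouse anti-acetyl tubulin, read by near-infrared imaging at 700/800 nm.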
# [3] = target: T3, Histone deacetylase (Homo sapiens) (UniProt Q13547+O15379+Q9UBN7+Q92769+Q9UQL6+Q8WUI4+Q9BY41+Q96DB2+P56524+Q9UKV0+Q969S8); assay: Inhibition of HDAC in human DU145 cells assessed as upregulation of p21 expression at IC50 concentration after 4 hrs by Western blot analysis relative to control; format: cell-based; settings: DU-145
# Procedure, shortened: (§1)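 Lysed in RIPA with protease inhibitors, cleared 14,000 RPM at 4°C. Immunoblotted, probing acetylated versus total tubulin; p21 also checked. Near-infrared detection at 700/800 nm.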
# [4] = target: T3, Histone deacetylase (Homo sapiens); assay: Inhibition of HDAC in human DU145 cells assessed as upregulation of p21 expression at 5 times IC50 concentration after 4 hrs by Western blot analysis relative to control; format: cell-based; settings: DU-145; procedure, shortened: as §1
compound,measurement,setting,value
COc1cccc2c1C(=O)c1c(O)c3c(c(O)c1C2=O)C[C@@](O)(C(C)=O)C[C@@H]3O[C@H]1C[C@H](NCc2ccc(NC(=O)CCCCCCC(=O)NO)cc2)[C@H](O)[C@H](C)O1,IC50,[1],64.7 nM
same,IC50,Histone deacetylase 8,220 nM
same,inhibition,[2],Active
same,Activity,[3],inactive
same,Activity,[4],inactive
